Published values collected from several papers.
Lines come from different studies, so protocols differ.
LRRK2 G2019S: Leucine-rich repeat serine/threonine-protein kinase 2 (LRRK2, Homo sapiens, UniProt Q5S007, G2019S)
LRRK2: Leucine-rich repeat serine/threonine-protein kinase 2 (LRRK2, Homo sapiens, UniProt Q5S007)

SMILES	target	assay	setting	remaining binding [%]
O=C(Nc1c[nH]nc1C(=O)NC1CCNCC1)c1cc(F)cc(F)c1	LRRK2 G2019S	binding, competition with immobilised ligand	1 µM	93
O=C(c1ccc(Nc2ncc(Cl)c(-c3ccc(Cl)s3)n2)cc1)N1CCC(N2CCCC2)CC1	LRRK2 G2019S	binding, competition with immobilised ligand	1 µM	1.1
CNC(=O)[C@@H]1CC[C@@H](n2c(-c3ccc4cnccc4c3)nc3ccc(C(=O)NCc4cccc(C(N)=O)c4)cc32)C1	LRRK2	binding, competition with immobilised ligand	1 µM	100
COCCOc1nc(-c2ccc(Cl)nc2)nc2c1CN(C(=O)c1ncn3ccccc13)CC2	LRRK2	cell-free assay, competition with immobilised ligand	0.1 µM	100
Cc1cnn2ncc(-c3ccnc(N(C)C)n3)c2c1	LRRK2 G2019S	binding	1 µM	100
COc1cnc(Nc2cccc(S(N)(=O)=O)c2)nc1N1CCN(c2ccccc2)CC1	LRRK2 G2019S	binding, competition with immobilised ligand	1 µM	95
CN(C)CC#Cc1ccc(OCCCc2sc(N3CCc4cccc(C(=O)Nc5nc6ccccc6s5)c4C3)nc2C(=O)O)c(F)c1	LRRK2 G2019S	cell-free assay, competition with immobilised ligand	1 µM	100
CN(C)c1nccc(-c2cnc3ncccn23)n1	LRRK2 G2019S	binding	1 µM	71
Nc1ncc2c(n1)-c1c([nH]c3ccc(C#CC4CC4)cc13)CCCC2	LRRK2 G2019S	binding, competition with immobilised ligand	1 µM	83
C[C@@H]1CCN(c2nccc(-c3cnn4ncccc34)n2)C1	LRRK2 G2019S	binding	1 µM	63
CC(C)CC(=O)N1CCc2nc(-c3ccc(Br)cc3)nc(N(C)Cc3ccccc3)c2C1	LRRK2 G2019S	cell-free assay, competition with immobilised ligand	0.1 µM	100
C[C@@H](c1ccc(-n2cnc3c(N)ncnc32)cc1)N1CCc2nn(C)c(Cc3ccccc3)c2C1=O	LRRK2	binding, competition with immobilised ligand	0.1 µM	93
C=CC(=O)N1CCC(C(=O)NCC(=O)N2CCN(c3nc(-c4cnc(N)nc4C(F)F)nc(N4CCOCC4)n3)CC2)CC1	LRRK2 G2019S	binding, competition with immobilised ligand	1 µM	79
O=C(c1ccc(Nc2nccc(-c3cc4ccccc4s3)n2)cc1)N1CCC(N2CCCC2)CC1	LRRK2 G2019S	binding, competition with immobilised ligand	1 µM	16
Cc1cc(-n2nc(Cc3cc(F)cc(C(F)(F)F)c3)nc2C)ccc1C(N)=O	LRRK2 G2019S	cell-free assay, competition with immobilised ligand	1 µM	100
O=C(NCCCN1CCOCC1)c1ccc(Nc2nccc(-c3cc4ccccc4s3)n2)cc1	LRRK2	binding, competition with immobilised ligand	1 µM	63
N[C@@H]1CCN(c2nccc(-c3cnn4ncccc34)n2)C1	LRRK2	binding	1 µM	100
CN(C)C(=O)Cn1cc(-c2nc(C3(c4ccc(-c5cnc(N)nc5)cc4)CC3)no2)cn1	LRRK2	cell-free assay, competition with immobilised ligand	1 µM	100
CC1CCCN1c1nccc(-c2cnn3ncccc23)n1 (centres unmarked)	LRRK2 G2019S	binding	1 µM	100
CC(=O)c1c(NS(C)(=O)=O)c2cc(-c3ccc(Cl)cc3)c(-c3ccc(Cl)cc3Cl)nc2n(C)c1=O	LRRK2	cell-free assay, competition with immobilised ligand	1 µM	65
CN(CCCC(F)(F)F)c1nccc(-c2cnn3ncccc23)n1	LRRK2	binding	1 µM	100
Cn1cc(Cl)c2c(Oc3c(F)cc(Nc4cc(Cl)nc(N)n4)cc3F)ccnc21	LRRK2	cell-free assay, competition with immobilised ligand	0.1 µM	75
c1cncc(-c2cccc(Nc3nccc(NC4CCCCC4)n3)c2)c1	LRRK2	binding, competition with immobilised ligand	10 µM	49
